25 molecules from ChEMBL document CHEMBL1687894, “Design, synthesis and evaluation of 3-methylene-substituted indolinones as antimalarials” (Eur J Med Chem, 2011) can be followed below.

In experiment [1] the target is T1, Falcipain 2 (Plasmodium falciparum, UniProt Q9N6S8).
T1 sequence (Q9N6S8 whole entry): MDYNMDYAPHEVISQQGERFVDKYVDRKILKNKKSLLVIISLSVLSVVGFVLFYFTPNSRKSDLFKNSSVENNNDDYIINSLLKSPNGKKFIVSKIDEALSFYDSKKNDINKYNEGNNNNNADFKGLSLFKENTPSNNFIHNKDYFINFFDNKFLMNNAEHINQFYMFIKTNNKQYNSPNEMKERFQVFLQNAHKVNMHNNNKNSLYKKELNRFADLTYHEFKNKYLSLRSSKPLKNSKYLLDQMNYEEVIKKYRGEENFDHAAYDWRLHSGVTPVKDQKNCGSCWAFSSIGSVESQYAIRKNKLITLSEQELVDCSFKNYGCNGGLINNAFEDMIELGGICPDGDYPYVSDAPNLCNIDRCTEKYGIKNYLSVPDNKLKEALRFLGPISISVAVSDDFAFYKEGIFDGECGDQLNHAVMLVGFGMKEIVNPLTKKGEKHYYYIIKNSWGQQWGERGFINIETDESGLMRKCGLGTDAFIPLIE
Briefly: Inhibition of Plasmodium falciparum falcipain 2 incubated with compound for 10 mins before addition of 25 uM Z-Leu-Arg-AMC substrate by fluorescence spectrophotometry. Put shortly:
(§1)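 Run at 25 °C in 100 mM sodium acetate pH 6.0 with 5 mM DTT and 0.75% DMSO. Enzyme was preincubated 10 min with compound diluted from DMSO, then Z-Leu-Arg-AMC was added and fluorescence was read immediately. Eight inhibitor concentrations were made by fivefold serial dilution. IC50 was fitted to percent inhibition versus a no-inhibitor control against log concentration.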

Experiment [2] has as its system Plasmodium falciparum. Briefly: Antiplasmodial activity against chloroquine-resistant Plasmodium falciparum W2 infected in human red blood cells assessed as inhibition of ring-stage parasite growth after 48 hrs by flow cytometry. The conditions noted are these: W2, 48 h. The experiment is classed as functional, organism-based. Background: Flow cytometry measures light scatter and fluorescence of single cells or particles in a stream.

Experiment [3] concerns the target T2, Cysteine protease falcipain-3 (Plasmodium falciparum, UniProt Q9NAW4).
T2 sequence (Q9NAW4 whole entry): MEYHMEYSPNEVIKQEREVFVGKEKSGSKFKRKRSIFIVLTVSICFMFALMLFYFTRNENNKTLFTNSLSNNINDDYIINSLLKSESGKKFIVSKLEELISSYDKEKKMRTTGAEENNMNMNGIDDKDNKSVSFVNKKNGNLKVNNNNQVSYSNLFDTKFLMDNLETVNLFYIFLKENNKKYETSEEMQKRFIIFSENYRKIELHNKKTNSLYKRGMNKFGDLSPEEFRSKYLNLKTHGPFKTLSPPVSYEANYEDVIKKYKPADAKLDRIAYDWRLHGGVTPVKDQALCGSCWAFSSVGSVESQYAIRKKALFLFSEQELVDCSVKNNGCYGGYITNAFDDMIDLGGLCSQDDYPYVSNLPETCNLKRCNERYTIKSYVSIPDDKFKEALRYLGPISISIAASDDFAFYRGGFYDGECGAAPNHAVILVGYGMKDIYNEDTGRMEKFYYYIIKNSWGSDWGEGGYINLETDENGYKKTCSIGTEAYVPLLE
Kind of experiment: Inhibition of Plasmodium falciparum falcipain 3 incubated with compound for 10 mins before addition of 25 uM Z-Leu-Arg-AMC substrate by fluorescence spectrophotometry. Put shortly: as §1

Usually IC50 stands for the concentration needed to halve the response being measured.

On to `O=C1Nc2ccccc2C1=CNCCCNc1ccnc2cc(Cl)ccc12`, for which the IC50 was above 50 µM in experiment [1] and 0.42 µM in experiment [2].
The corresponding values for `CCOC(=O)CNC=C1C(=O)Nc2ccccc21` are above 50 µM and 10.8 µM.
The corresponding values for `CN(C)C=C1C(=O)Nc2ccccc21` are above 50 µM and above 50 µM.
The corresponding values for `CN(C)C=C1C(=O)Nc2ccc(Cl)cc21` are above 50 µM and above 50 µM.
For `CN(C)C=C1C(=O)Nc2cc(Cl)ccc21`, the IC50 in experiment [1] and in experiment [2] was above 50 µM each time.
Regarding `CN(C)C=C1C(=O)Nc2c(Cl)cccc21`, the IC50 in experiment [1] and in experiment [2] was above 50 µM throughout.
In the case of `CN(C)C=C1C(=O)N(C)c2ccccc21`, the IC50 in experiment [1] and in experiment [2] was above 50 µM in each case.
Consider `O=C1Nc2ccccc2C1=CSCc1ccccc1`, for which the results for the IC50 in experiment [1] and in experiment [2] were above 50 µM and above 10 µM, respectively.
The corresponding values for `O=C1Nc2ccccc2C1=CNc1ccccc1` are above 50 µM and above 10 µM.
The corresponding values for `CCOC(=O)[C@H](Cc1ccccc1)NC=C1C(=O)Nc2ccccc21` are above 50 µM and above 10 µM.
Regarding `CC(C)CCNC(=O)[C@H](CC(C)C)NC=C1C(=O)Nc2ccccc21`, the IC50 in experiment [3] is above 50 µM; in experiment [1], above 50 µM; in experiment [2] it was 30.7 µM.
Consider `CC(C)CCNC(=O)[C@H](CC(C)C)NC=C1C(=O)Nc2ccc(Cl)cc21`, for which the IC50 in experiment [3] is above 50 µM; in experiment [1], 44.1 µM; in experiment [2], 18.7 µM.
The corresponding values for `CC(C)CCNC(=O)[C@H](CC(C)C)NC=C1C(=O)Nc2cc(Cl)ccc21` are above 50 µM, 48.5 µM and 15.9 µM.
For `CC(C)CCNC(=O)[C@H](CC(C)C)NC=C1C(=O)Nc2c(Cl)cccc21`, in that order: above 50 µM, 42.1 µM and 15.7 µM.
The corresponding values for `CC(C)CCNC(=O)[C@H](CC(C)C)NC=C1C(=O)N(C)c2ccccc21` are above 50 µM, above 50 µM and 23.5 µM.
For the molecule `CC(C)CCNC(=O)CNC=C1C(=O)Nc2ccccc21`, the IC50 in experiment [3] is above 50 µM; in experiment [1], above 50 µM; in experiment [2], 26.7 µM.
Turning to `CC(C)CCNC(=O)[C@H](CCc1ccccc1)NC=C1C(=O)Nc2ccccc21`, the concentration for half-maximal inhibition (IC50) in experiment [3] is above 50 µM; in experiment [1], 49.9 µM; in experiment [2], 18.6 µM.
The corresponding values for `CC(C)CCNC(=O)[C@H](Cc1ccccc1)NC=C1C(=O)Nc2ccc(Cl)cc21` are above 50 µM, 43.3 µM and above 50 µM.
The corresponding values for `CC(C)CCNC(=O)[C@H](CCc1ccccc1)NC=C1C(=O)Nc2c(Cl)cccc21` are above 50 µM, 44 µM and 13.4 µM.
On to `O=C1Nc2ccc(Cl)cc2C1=CNCCCNc1ccnc2cc(Cl)ccc12`, for which the values for the IC50 in experiment [1] and in experiment [2] were above 50 µM and 0.2 µM, respectively.
For the molecule `O=C1Nc2cc(Cl)ccc2C1=CNCCCNc1ccnc2cc(Cl)ccc12`, the IC50 is above 50 µM in experiment [1] and 0.18 µM in experiment [2].
The corresponding values for `O=C1Nc2c(Cl)cccc2C1=CNCCCNc1ccnc2cc(Cl)ccc12` are above 50 µM and 0.17 µM.
For `CN1C(=O)C(=CNCCCNc2ccnc3cc(Cl)ccc23)c2ccccc21`, in that order: above 50 µM and 0.29 µM.
As to `O=C1Nc2c(Cl)cccc2C1=CNCCNc1ccnc2cc(Cl)ccc12`, the IC50 in experiment [2] came to 0.14 µM.
On to `CC(C)C[C@H](NC(=O)[C@H]1O[C@@H]1C(=O)O)C(=O)NCCCCN=C(N)N` [E-64], for which the IC50 in experiment [3] amounted to 0.481 µM; in experiment [1], 0.112 µM.
